ChEMBL document CHEMBL5523688, “Selective targeting of human TET1 by cyclic peptide inhibitors: Insights from biochemical profiling” (Bioorg Med Chem, 2024)
The source made the active and inactive calls. No cut-off for these calls is given here.

What was measured:
[1] = target: T1, Methylcytosine dioxygenase TET1 (Homo sapiens, UniProt Q8NFU7); assay: Inhibition of N-terminal 3xFlag-tagged recombinant human TET1 catalytic domain (E1418 to V2136 residues) expressed in baculovirus infected Sf9 cells using 5-methylcytosine as substrate preincubated for 10 mins followed by substrate and DNA-cofactor addition measured after 30 mins by Alphascreen assay
Method in brief: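 TET1 catalytic domain (E1418–V2136, Sf9 baculovirus) at 2 nM was preincubated 10 min with inhibitor (1% DMSO) in HEPES 50 mM pH 7.3, 150 mM NaCl, 0.1% BSA, 0.01% Tween-20. Reaction was started with ascorbate 200 µM, Fe(II) 20 µM, 2OG 20 µM and 5mC ssDNA 10 nM, run 30 min, then EDTA-quenched. Anti-5hmC antibody with AlphaScreen beads, 45–60 min, luminescence read. Three independent replicates.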

[2] = target: T1, Methylcytosine dioxygenase TET1; assay: Inhibition of FLAG-tagged human TET1 catalytic domain (E1418 to V2136 residues) expressed in doxycycline induced human U2OS cells assessed as reduction in 5-hydroxymethylcytosine level at 30 to 100 uM incubated for 24 hrs by immunofluorescence assay; assay type: cell-based; conditions: dose 30-100 µM
Method in brief: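 U2OS cells stably carrying dox-inducible FLAG-tagged TET1 catalytic domain were seeded at 5,000/well in DMEM with Tet-approved FBS (10%), penicillin/streptomycin and L-glutamine, then held 4 h at 37 °C. Induction used doxycycline 1 μg/mL alongside compound (1% DMSO final) for 24 h. Cells were fixed, permeabilised, blocked, immunostained (rabbit polyclonal oxidised-cytosine antibody 1:500, anti-FLAG 1:1000, 16 h) and DAPI-counterstained. Mean staining intensity of FLAG-TET1 cells was imaged.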

[3] = target: Methylcytosine dioxygenase TET3 (Homo sapiens, UniProt O43151); assay: Inhibition of recombinant human TET3 catalytic domain (E824 to I1795 residues) expressed in baculovirus infected Sf9 cells using 5-methylcytosine as substrate preincubated for 10 mins followed by substrate and DNA-cofactor addition measured after 10 mins by Alphascreen assay
[4] = target: T2, Methylcytosine dioxygenase TET2 (Homo sapiens, UniProt Q6N021); assay: (§1) Inhibition of N-terminal His-tagged recombinant human TET2 catalytic domain LCIdel mutant (D1129 to G1936 residues with Y1481 to N1843 replaced by 3 x GGGGS linker) expressed in Escherichia coli BL21 (DE3) using 5-methylcytosine as substrate preincubated for 10 mins followed by substrate and DNA-cofactor addition measured after 10 mins by Alphascreen assay
[5] = Selectivity ratio of pIC50 for inhibition of N-terminal 3xFlag-tagged recombinant human TET1 catalytic domain (E1418 to V2136 residues) expressed in baculovirus infected Sf9 cells to pIC50 for inhibition of recombinant human TET3 catalytic domain (E824 to I1795 residues) expressed in baculovirus infected Sf9 cells
[6] = target: Methylcytosine dioxygenase TET1 (Mus musculus, UniProt Q3URK3); assay: Inhibition of recombinant mouse TET1 catalytic domain (E1367 to V2039 residues) expressed in baculovirus expression system using 5-methylcytosine as substrate preincubated for 10 mins followed by substrate and DNA-cofactor addition measured after 9 mins by Alphascreen assay
Method in brief: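 Murine Tet1 catalytic domain (E1367–V2039, High Five baculovirus) at 2 nM was preincubated 10 min with inhibitor (1% DMSO) in HEPES 50 mM pH 7.3, NaCl 150 mM, BSA 0.1%, Tween-20 0.01%. Ascorbate 200 µM, Fe(II) 20 µM, 2OG 20 µM and 5mC ssDNA 10 nM were added; reaction ran 9 min, then EDTA-quenched. AlphaScreen anti-5hmC detection by luminescence.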

Homo sapiens = species on record: Homo sapiens; assay: Selectivity ratio of pIC50 for inhibition of N-terminal 3xFlag-tagged recombinant human TET1 catalytic domain (E1418 to V2136 residues) expressed in baculovirus infected Sf9 cells to pIC50 for inhibition of N-terminal His-tagged recombinant human TET2 catalytic domain LCIdel mutant (D1129 to G1936 residues with Y1481 to N1843 replaced by 3 x GGGGS linker) expressed in Escherichia coli BL21 (DE3)
[7] = test system: Methylcytosine dioxygenase TET2 (Homo sapiens), Q6N021 [UNDEFINED MUTATION]; conditions: time 20.0 min
[8] = target: T2, Methylcytosine dioxygenase TET2; assay: as §1, with “after 12” for “after 10”, “by SPE-MS analysis” for “by Alphascreen assay”
[9] = target: T1, Methylcytosine dioxygenase TET1; assay: Inhibition of FLAG-tagged human TET1 catalytic domain (E1418 to V2136 residues) expressed in doxycycline induced human U2OS cells incubated for 24 hrs by immunofluorescence assay; assay type: cell-based
Method in brief: (§2)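 U2OS cells stably carrying dox-inducible FLAG-tagged TET1 catalytic domain (E1418–V2136), 5,000/well, seeded 4 h at 37 °C in DMEM with Tet-approved 10% FBS, pen/strep and L-glutamine. Doxycycline 1 µg/mL induction plus compound dosing (1% DMSO final) for 24 h. After fixation, cells were co-stained with anti-5hmC and anti-FLAG antibodies plus DAPI, then imaged. Read-out was mean 5hmC fluorescence in FLAG-positive cells.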

[10] = target: T1, Methylcytosine dioxygenase TET1; assay: Inhibition of FLAG-tagged human TET1 catalytic domain (E1418 to V2136 residues) expressed in doxycycline induced human U2OS cells assessed as reduction in 5-hydroxymethylcytosine level at 50 to 100 uM incubated for 24 hrs by immunofluorescence assay; assay type: cell-based; conditions: dose 50-100 µM; method in brief: as §2

Chain of Methylcytosine dioxygenase TET3 (O43151 whole entry, the tested form may be a part): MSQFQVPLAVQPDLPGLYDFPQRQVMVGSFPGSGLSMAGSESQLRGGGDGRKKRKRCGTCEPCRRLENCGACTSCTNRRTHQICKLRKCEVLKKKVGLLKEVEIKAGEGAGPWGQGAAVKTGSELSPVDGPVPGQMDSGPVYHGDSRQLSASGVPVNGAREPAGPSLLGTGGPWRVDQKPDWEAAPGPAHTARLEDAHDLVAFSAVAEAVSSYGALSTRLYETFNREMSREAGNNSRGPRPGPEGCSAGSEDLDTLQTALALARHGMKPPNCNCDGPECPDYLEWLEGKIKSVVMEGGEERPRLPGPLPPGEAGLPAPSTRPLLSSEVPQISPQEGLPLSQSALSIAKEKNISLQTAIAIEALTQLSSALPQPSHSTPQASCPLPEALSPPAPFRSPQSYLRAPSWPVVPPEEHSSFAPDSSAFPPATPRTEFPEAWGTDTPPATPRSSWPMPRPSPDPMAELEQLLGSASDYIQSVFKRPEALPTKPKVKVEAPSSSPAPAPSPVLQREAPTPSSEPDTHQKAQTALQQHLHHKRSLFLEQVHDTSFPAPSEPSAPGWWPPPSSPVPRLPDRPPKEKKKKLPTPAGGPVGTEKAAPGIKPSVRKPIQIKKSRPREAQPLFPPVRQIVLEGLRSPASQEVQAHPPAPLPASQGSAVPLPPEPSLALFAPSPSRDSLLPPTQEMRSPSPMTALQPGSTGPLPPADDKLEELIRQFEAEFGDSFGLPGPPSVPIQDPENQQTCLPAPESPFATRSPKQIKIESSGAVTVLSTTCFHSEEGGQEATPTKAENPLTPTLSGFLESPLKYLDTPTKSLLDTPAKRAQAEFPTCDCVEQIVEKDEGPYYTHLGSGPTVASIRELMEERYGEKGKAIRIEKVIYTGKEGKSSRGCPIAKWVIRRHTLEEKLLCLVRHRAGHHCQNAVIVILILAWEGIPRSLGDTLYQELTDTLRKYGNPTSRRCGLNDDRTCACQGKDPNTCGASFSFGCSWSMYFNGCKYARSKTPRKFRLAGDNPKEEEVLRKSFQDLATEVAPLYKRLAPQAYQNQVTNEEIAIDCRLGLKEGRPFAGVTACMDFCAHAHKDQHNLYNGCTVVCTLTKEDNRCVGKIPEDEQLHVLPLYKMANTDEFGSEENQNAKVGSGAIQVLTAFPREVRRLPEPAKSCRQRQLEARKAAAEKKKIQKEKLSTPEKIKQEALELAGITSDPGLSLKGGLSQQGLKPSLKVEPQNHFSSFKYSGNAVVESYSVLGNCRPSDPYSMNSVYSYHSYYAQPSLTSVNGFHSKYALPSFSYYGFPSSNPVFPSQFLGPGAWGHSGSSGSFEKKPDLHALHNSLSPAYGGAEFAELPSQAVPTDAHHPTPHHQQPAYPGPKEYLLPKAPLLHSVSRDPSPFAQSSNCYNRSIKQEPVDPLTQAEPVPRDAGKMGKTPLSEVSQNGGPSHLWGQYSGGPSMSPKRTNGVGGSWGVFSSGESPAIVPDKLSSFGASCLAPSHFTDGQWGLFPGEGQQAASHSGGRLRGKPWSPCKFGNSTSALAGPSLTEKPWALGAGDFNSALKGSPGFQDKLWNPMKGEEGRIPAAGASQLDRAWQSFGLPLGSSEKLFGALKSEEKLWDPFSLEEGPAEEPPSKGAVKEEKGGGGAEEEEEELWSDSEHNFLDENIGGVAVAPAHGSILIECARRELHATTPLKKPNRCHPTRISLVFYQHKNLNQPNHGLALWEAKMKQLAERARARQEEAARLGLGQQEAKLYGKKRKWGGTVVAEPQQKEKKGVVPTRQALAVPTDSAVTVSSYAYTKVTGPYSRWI
T1 sequence (Q8NFU7 whole entry, the tested form may be a part): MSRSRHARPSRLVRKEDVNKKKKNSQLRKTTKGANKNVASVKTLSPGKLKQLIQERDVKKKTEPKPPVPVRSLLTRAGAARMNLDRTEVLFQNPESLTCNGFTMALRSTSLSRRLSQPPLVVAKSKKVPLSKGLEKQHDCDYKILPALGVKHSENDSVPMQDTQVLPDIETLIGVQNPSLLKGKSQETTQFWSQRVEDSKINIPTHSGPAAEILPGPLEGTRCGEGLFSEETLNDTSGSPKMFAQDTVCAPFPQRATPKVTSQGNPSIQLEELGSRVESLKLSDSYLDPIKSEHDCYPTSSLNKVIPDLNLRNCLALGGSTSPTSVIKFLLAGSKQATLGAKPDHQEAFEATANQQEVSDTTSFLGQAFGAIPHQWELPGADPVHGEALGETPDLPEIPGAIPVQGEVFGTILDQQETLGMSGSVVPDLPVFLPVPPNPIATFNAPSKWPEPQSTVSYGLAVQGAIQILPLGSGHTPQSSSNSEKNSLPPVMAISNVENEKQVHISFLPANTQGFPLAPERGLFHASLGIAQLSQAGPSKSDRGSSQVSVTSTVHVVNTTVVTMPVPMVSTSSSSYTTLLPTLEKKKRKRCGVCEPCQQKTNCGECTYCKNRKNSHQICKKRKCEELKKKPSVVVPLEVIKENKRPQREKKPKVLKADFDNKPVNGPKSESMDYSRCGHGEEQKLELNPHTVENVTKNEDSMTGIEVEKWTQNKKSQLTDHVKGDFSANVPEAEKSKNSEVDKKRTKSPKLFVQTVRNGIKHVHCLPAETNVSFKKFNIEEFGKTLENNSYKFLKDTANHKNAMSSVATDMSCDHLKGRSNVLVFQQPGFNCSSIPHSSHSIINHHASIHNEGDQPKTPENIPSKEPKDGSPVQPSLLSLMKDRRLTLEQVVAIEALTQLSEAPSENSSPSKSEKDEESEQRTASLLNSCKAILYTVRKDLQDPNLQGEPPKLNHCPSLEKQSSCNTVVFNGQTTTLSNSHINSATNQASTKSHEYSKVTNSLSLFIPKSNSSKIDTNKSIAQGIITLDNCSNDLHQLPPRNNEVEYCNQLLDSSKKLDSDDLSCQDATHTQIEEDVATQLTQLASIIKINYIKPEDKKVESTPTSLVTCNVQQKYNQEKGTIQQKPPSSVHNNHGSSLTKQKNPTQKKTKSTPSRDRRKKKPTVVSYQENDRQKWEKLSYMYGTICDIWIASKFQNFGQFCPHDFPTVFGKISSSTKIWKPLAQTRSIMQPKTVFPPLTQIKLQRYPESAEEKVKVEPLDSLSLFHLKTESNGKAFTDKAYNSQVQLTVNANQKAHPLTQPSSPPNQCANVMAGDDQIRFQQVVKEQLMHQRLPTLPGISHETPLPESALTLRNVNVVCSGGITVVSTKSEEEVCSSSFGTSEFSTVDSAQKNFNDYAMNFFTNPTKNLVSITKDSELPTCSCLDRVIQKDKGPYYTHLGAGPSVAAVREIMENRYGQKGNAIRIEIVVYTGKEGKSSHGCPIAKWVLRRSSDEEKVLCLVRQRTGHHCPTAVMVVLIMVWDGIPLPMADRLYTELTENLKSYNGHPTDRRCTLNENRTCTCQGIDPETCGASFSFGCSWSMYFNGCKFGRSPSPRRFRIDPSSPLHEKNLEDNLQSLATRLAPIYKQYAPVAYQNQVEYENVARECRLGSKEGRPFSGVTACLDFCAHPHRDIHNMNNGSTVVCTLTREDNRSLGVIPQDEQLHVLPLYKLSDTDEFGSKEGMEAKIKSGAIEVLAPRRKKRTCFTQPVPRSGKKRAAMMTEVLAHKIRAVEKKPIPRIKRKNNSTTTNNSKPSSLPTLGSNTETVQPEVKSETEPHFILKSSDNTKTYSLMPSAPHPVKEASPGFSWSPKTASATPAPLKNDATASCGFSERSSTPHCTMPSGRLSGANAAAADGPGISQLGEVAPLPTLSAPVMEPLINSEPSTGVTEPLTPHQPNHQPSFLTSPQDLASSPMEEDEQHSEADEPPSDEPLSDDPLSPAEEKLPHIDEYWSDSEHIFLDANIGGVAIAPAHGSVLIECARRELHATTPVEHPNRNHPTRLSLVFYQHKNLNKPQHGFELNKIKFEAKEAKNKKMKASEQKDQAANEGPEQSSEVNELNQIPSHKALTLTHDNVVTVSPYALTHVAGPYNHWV

| Compound | IC50 ([1]; read-out: pIC50 (converted)) [µM] | inhibition [2] | IC50 ([3]; read-out: pIC50 (converted)) [µM] | pIC50 [4] | Ratio pIC50 [5] | IC50 [6] [µM] | Ratio pIC50 (Homo sapiens) | deltapIC50 [7] | pIC50 [8] | IC50 [9] [µM] | IC50 ([1]; read-out: IC50) [µM] | IC50 ([3]; read-out: IC50) [µM] | inhibition [10] |
| --- | --- | --- | --- | --- | --- | --- | --- | --- | --- | --- | --- | --- | --- |
| N=C(N)NCCC[C@H](NC(=O)[C@H](CCCNC(=N)N)NC(=O)[C@H](CCCNC(=N)N)NC(=O)[C@H](CCC(N)=O)NC(=O)[C@H](CCCNC(=N)N)NC(=O)[C@H](CCCNC(=N)N)NC(=O)[C@H](CCCCN)NC(=O)[C@H](CCCCN)NC(=O)[C@H](CCCNC(=N)N)NC(=O)CNC(=O)[C@@H](N)Cc1ccc(O)cc1)C(=O)O | 1.15 | Active | > 100 | 5.39 |  |  |  |  |  |  |  |  |  |
| CC[C@H](C)[C@@H]1NC(=O)[C@H](CC(C)C)NC(=O)[C@@H](Cc2ccc(O)cc2)NC(=O)CSC[C@@H](C(=O)NCC(=O)N[C@@H](CO)C(=O)NCC(=O)N[C@@H](CO)C(=O)N[C@@H](CC(=O)O)C(=O)N[C@@H](Cc2ccc(O)cc2)C(=O)N[C@@H](CCCCN)C(=O)N[C@@H](CC(=O)O)C(=O)N[C@@H](CC(=O)O)C(=O)N[C@@H](CC(=O)O)C(=O)N[C@@H](CC(=O)O)C(=O)N[C@@H](CCCCN)C(N)=O)NC(=O)[C@H](CO)NC(=O)[C@H](Cc2c[nH]cn2)NC(=O)[C@H](CCC(=O)O)NC(=O)[C@H](Cc2c[nH]c3ccccc23)NC(=O)[C@H](Cc2c[nH]c3ccccc23)NC(=O)[C@H]([C@@H](C)O)NC(=O)[C@H](Cc2ccc(O)cc2)NC(=O)[C@H](Cc2ccc(O)cc2)NC(=O)[C@H](C)NC(=O)[C@H](Cc2ccc(O)cc2)NC1=O | 0.407 |  | 23.4 | 4.59 | 58 |  |  |  |  |  |  |  |  |
| CC[C@H](C)[C@@H]1NC(=O)[C@H](CC(C)C)NC(=O)[C@H](Cc2c[nH]c3ccccc23)NC(=O)[C@H](Cc2c[nH]c3ccccc23)NC(=O)[C@H]([C@@H](C)O)NC(=O)[C@H](Cc2ccc(O)cc2)NC(=O)[C@H](CC(C)C)NC(=O)[C@H](C)NC(=O)[C@H](Cc2ccc(O)cc2)NC(=O)[C@H](CCC(=O)O)NC(=O)[C@H](CCCNC(=N)N)NC(=O)[C@@H](Cc2ccc(O)cc2)NC(=O)CSC[C@@H](C(N)=O)NC(=O)[C@H](CCC(N)=O)NC1=O | 0.204 |  | 49 | 4.38 |  | 45.7 | 12 | 1.22 | 5.6 |  |  |  |  |
| N=C(N)NCCC[C@H](NC(=O)[C@H](CCCNC(=N)N)NC(=O)[C@H](CCCNC(=N)N)NC(=O)[C@H](CCCNC(=N)N)NC(=O)[C@H](CCCNC(=N)N)NC(=O)[C@H](CCCNC(=N)N)NC(=O)[C@H](CCCNC(=N)N)NC(=O)[C@@H](N)CCCNC(=N)N)C(=O)O | 0.251 | Active | > 100 | 6.45 |  |  |  |  |  |  |  |  |  |
| O=C(O)c1ccc(O)c2ncccc12 | 0.562 |  |  |  |  | 0.427 |  | 0.07 |  | 22 |  |  |  |
| CC[C@H](C)[C@@H]1NC(=O)[C@H](CC(C)C)NC(=O)[C@@H](Cc2ccc(O)cc2)NC(=O)CSC[C@H](C(=O)N[C@@H](Cc2ccc(O)cc2)C(=O)NCC(=O)N[C@@H](CCCNC(=N)N)C(=O)N[C@@H](CCCCN)C(=O)N[C@@H](CCCCN)C(=O)N[C@@H](CCCNC(=N)N)C(=O)N[C@@H](CCCNC(=N)N)C(=O)N[C@@H](CCC(N)=O)C(=O)N[C@@H](CCCNC(=N)N)C(=O)N[C@@H](CCCNC(=N)N)C(N)=O)NC(=O)[C@H](CO)NC(=O)[C@H](Cc2c[nH]cn2)NC(=O)[C@H](CCC(=O)O)NC(=O)[C@H](Cc2c[nH]c3ccccc23)NC(=O)[C@H](Cc2c[nH]c3ccccc23)NC(=O)[C@H]([C@@H](C)O)NC(=O)[C@H](Cc2ccc(O)cc2)NC(=O)[C@H](Cc2ccc(O)cc2)NC(=O)[C@H](C)NC(=O)[C@H](Cc2ccc(O)cc2)NC1=O | 0.0182 |  | 0.182 | 6.91 |  |  |  |  |  |  | 0.25 | > 100 | Active |
